What all share (format): functional
Assay [1] relates to J774. The experiment in a line: Cytotoxicity against murine J774 cells assessed as cell viability at 0.1 ug/mL after 18 hrs by MTT assay. The settings on record: Mus musculus, J774, 18 h; read-out: Activity. A digest of the protocol: (§1)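 J774 macrophages plated at 2.5 × 10⁶ cells/mL and held 1 h at 37 °C under 5% CO₂. Non-adherent cells were washed off with RPMI 1640. Adherent cells were exposed in triplicate to compound at 0.1, 1.0, 10.0 or 100 µg/mL, with medium alone as live control and 3% Tween 20 as dead control. After 18 h, MTT was added for 4 h, formazan was dissolved in DMSO, and A540 was read.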

The subject of assay [2] is J774. As to the kind of experiment: Cytotoxicity against murine J774 cells assessed as cell viability at 100 ug/mL after 18 hrs by MTT assay. The settings on record: Mus musculus, J774, 18 h; read-out: Activity. A digest of the protocol:
as §1
In general terms: Formazan colour is commonly taken as a measure of viable cells.

In assay [3] the test system is J774. As to the kind of experiment: Cytotoxicity against murine J774 cells assessed as cell viability at 1 ug/mL after 18 hrs by MTT assay. To be noted: Mus musculus, J774, 18 h; read-out: Activity. A digest of the protocol:
as §1

Assay [4] relates to Mycobacterium tuberculosis. As to the kind of experiment: Antibacterial activity against Mycobacterium tuberculosis ATTC 27294 after 5 days by MABA assay. To be noted: for MIC: 120 h. A digest of the protocol: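 Microplate Alamar blue assay in Middlebrook 7H9 broth. Compounds serially diluted on the plate to final concentrations of […]. Plates sealed and incubated at 37 °C for 5 days. A 1:1 mix of Alamar blue and 10% Tween 80 was then added and plates incubated 24 h. Blue scored as no growth, pink as growth. MIC is the lowest concentration preventing the blue-to-pink change.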
For orientation: Alamar Blue is a resazurin reagent that responds to reducing activity.

Assay [5] deals with J774. The experiment in a line: Cytotoxicity against murine J774 cells assessed as cell viability at 10 ug/mL after 18 hrs by MTT assay. The settings on record: Mus musculus, J774, 18 h; read-out: Activity. The essentials: as §1

From ChEMBL document CHEMBL1138286, “Synthesis and biological evaluation of N-(aryl)-2-thiophen-2-ylacetamides series as a new class of antitubercular agents” (2007) come the findings set out here.

≈ marks a conversion by molar mass, not a printed value. Calls of active or inactive are those of the source.

A word on the MIC: it is the smallest concentration in the dilution series that meets the test's criterion for growth inhibition. Higher therefore signals a less susceptible organism. On to `O=C(Cc1cccs1)Nc1ccc([N+](=O)[O-])cc1`, for which the viability at 0.1 µg/mL in the assay on J774 [1] came to 100%. Moreover, the viability at 100 µg/mL in the assay on J774 [2] worked out at 85%. Besides, the viability at 1 µg/mL in the assay on J774 [3] stood at 100%. The MIC in assay [4] turned out to be 50 µg/mL (≈ 191 µM). Besides, in the assay on J774 [5], the viability at 10 µg/mL stood at 100%. Take `Cc1ccccc1NC(=O)Cc1cccs1`: it took 100 µg/mL (≈ 432 µM) to inhibit growth in assay [4] (MIC). On to `Cc1cccc(C)c1NC(=O)Cc1cccs1`, for which the result in assay [4] was inactive. `COc1cccc(NC(=O)Cc2cccs2)c1`: in the assay on J774 [1], the viability at 0.1 µg/mL came out at 100%. For the same molecule, the viability at 100 µg/mL in the assay with J774 [2] amounted to 100%. Moreover, the viability at 1 µg/mL in the assay with J774 [3] was found to be 100%. Further, 50 µg/mL (≈ 202 µM) was the least that counted as inhibitory in assay [4] (MIC). For the same molecule, the viability at 10 µg/mL in the assay with J774 [5] came to 100%.

As to `O=C(Cc1cccs1)Nc1ccc(F)cc1Cl`, the outcome in assay [4] was inactive.

In the case of `O=C(Cc1cccs1)Nc1ccccc1`, in the assay on J774 [1], the viability at 0.1 µg/mL came to 100%. Besides, the viability at 100 µg/mL with J774 [2] was found to be 100%. Further, the viability at 1 µg/mL in the assay on J774 [3] came out at 100%. In addition, the MIC in assay [4] was 25 µg/mL (≈ 115 µM). In the assay on J774 [5], the viability at 10 µg/mL turned out to be 100%. Turning to `O=C(Cc1cccs1)Nc1ccc2c(c1)OCO2`, the result in assay [4] was inactive. For the molecule `COc1ccccc1NC(=O)Cc1cccs1`, the outcome in assay [4] was inactive.

For `O=C(Cc1cccs1)Nc1ccc(Br)cc1`, the result in assay [4] was inactive. On to `COc1ccc(NC(=O)Cc2cccs2)cc1`, for which, in assay [4], the result was inactive. In assay [4], `CO[C@H]1/C=C/O[C@@]2(C)Oc3c(C)c(O)c4c(O)c(c(/C=N/N5CCN(C)CC5)c(O)c4c3C2=O)NC(=O)/C(C)=C\C=C\[C@H](C)[C@H](O)[C@@H](C)[C@@H](O)[C@@H](C)[C@H](OC(C)=O)[C@@H]1C` [RIFAMPIN] showed an MIC of 1 µg/mL (≈ 1.22 µM). For `O=C(Cc1cccs1)Nc1ccccc1[N+](=O)[O-]`, in assay [4], the outcome was inactive. On to `NNC(=O)c1ccncc1` [ISONIAZID], for which, in assay [4], it took 0.2 µg/mL (≈ 1.46 µM) to inhibit growth (MIC). For `O=C(Cc1cccs1)Nc1cccc([N+](=O)[O-])c1`, the result in assay [4] was inactive.

On to `O=C(Cc1cccs1)Nc1c(Cl)cccc1Cl`, for which the outcome in assay [4] was inactive.

`O=C(Cc1cccs1)Nc1ccccc1C(F)(F)F`: in assay [4], the outcome was inactive.

Consider `O=C(Cc1cccs1)Nc1ccc(Cl)cc1F`, for which 100 µg/mL (≈ 371 µM) was the least that counted as inhibitory in assay [4] (MIC). Regarding `O=C(Cc1cccs1)Nc1cccc(C(F)(F)F)c1`, the result in assay [4] was inactive. Take `O=C(Cc1cccs1)Nc1cccc(Cl)c1`: in the assay on J774 [1], the viability at 0.1 µg/mL came to 100%. In the assay on J774 [2], the viability at 100 µg/mL was 100%. In addition, the viability at 1 µg/mL in the assay on J774 [3] stood at 100%. Moreover, in assay [4], the MIC came out at 50 µg/mL (≈ 199 µM). Besides, the viability at 10 µg/mL with J774 [5] worked out at 100%. In assay [4], `O=C(Cc1cccs1)Nc1ccc(F)cc1` displayed an MIC of 100 µg/mL (≈ 425 µM). Regarding `O=C(Cc1cccs1)Nc1ccc(Cl)cc1`, 100 µg/mL (≈ 397 µM) was the least that counted as inhibitory in assay [4] (MIC). Take `COc1ccc(OC)c(NC(=O)Cc2cccs2)c1`: in assay [4], the outcome was inactive.
